Compound activity (PubChem BioAssay)
Cl transport mod: modulates chloride dependent transport by human KCC2; 190,000 compounds, 2.2% hits; AID 1456; B-score of Tl+ flux slope (higher = more flux/activation; lower = inhibition) at 10 µM; Q9H2X9; KCC2 cells, thallium flux FluoZin-2 fluorescence;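 active = thallium flux slope and its plate-corrected score both differing from the plate sample mean at a set confidence after two filtering rounds, in either direction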;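 note: slope of fluorescence scaled to starting intensity during 10 to 20 s after thallium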
PKD1 inh: PKD1 (human) kinase inhibition; 200,000 compounds, 0.056% hits; PKD1 kinase fluorescence polarization assay; AID 797; Q15139; inhibition, % (concentration not given with the values); in the data active = inhibition above about 50%
Target sequence (Q15139 whole entry, looked up): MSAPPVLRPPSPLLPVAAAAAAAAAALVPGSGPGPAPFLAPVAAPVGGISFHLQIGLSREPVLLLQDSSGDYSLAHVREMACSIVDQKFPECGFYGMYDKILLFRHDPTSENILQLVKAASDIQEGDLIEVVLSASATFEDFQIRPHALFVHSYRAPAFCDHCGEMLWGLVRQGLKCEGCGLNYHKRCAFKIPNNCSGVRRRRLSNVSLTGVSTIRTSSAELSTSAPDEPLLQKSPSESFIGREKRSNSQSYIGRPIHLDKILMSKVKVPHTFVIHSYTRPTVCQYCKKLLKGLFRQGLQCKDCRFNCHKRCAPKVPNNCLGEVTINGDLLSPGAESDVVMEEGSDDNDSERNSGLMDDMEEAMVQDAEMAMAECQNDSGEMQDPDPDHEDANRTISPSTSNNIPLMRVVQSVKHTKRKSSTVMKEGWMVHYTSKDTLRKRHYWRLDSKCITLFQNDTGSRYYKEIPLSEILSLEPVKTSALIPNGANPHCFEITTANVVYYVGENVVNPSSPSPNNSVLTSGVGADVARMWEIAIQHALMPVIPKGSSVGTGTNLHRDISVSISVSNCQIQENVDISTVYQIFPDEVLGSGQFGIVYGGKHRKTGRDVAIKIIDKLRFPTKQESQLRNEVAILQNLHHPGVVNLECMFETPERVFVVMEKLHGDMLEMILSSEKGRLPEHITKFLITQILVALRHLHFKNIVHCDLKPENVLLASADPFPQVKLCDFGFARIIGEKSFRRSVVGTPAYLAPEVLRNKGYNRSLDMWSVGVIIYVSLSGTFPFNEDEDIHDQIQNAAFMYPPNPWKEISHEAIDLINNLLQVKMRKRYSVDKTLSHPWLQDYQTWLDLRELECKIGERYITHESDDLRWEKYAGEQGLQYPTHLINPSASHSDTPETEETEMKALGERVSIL
Rad51 HR inh: Rad51 (human) homologous recombination inhibition; Q06609; inhibition, % at 10 µM; hRad51 DNA strand exchange, fluorescence dequenching; AID 1385; 200,000 compounds, 0.085% hits;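 active = inhibition above 40% at the single screening dose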;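 note: 0% = DMSO control wells and 100% = blanks with heterologous ssDNA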
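System: hRad51 filaments on single-stranded DNA; reagent: Fluorescein- and BHQ1-tagged 47-mer duplex; compound dosing: one concentration, 10 µM final; timing: filaments 15 min 37 °C, then compound 30 min; measured by: fluorescein emission 520 nm, excitation 485 nm; benchmarks: per-plate controls and blanks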
ROMK primary: human ROMK K+ channel modulation, primary screen | AID 1918 | B-score at 10 µM | P48048 | Tet-inducible ROMK, thallium flux fluorescence; actives lie on both sides | 130,000 compounds, 2% hits;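 active = signal ratio slope over the read window, or its plate-corrected B-score, at least 3 SD from the plate mean, either direction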;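 note: B-score of the F/F0 ratio slope over 7 to 12 s after thallium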
KCC2 secondary: KCC2 (human) modulation, secondary assay. shares compounds with Cl transport mod. HEK293-KCC2, thallium flux, FluoZin2 fluorescence; stronger effect = higher value. normalised thallium flux (F/F0 slope) at 10 µM. 3,700 compounds, 15% hits. AID 1713;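 active = thallium flux slope above the same plate's solvent-only control mean plus 3 SD; inconclusive = the two replicate wells disagree; inactive = no significant difference from solvent-only control wells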
KCC2 bumet counter: thallium flux despite bumetanide block in KCC2 cells, secondary assay 3 | shares compounds with Cl transport mod | HEK293-KCC2 + bumetanide/ouabain, thallium flux FluoZin2; stronger effect = higher value | normalized thallium flux at 10 µM | 3,700 compounds, 49% hits | AID 1714;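 active = thallium entry rate above the same plate's blocked-transporter control wells by more than 3 SD; inconclusive = the two repeat wells disagree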;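 note: raw slope of fluorescence over initial fluorescence between 10 and 20 s after thallium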
KCC2 sec2: confirmation of human KCC2 transport modulators; shares compounds with Cl transport mod; HEK293-KCC2, thallium flux FluoZin2 fluorescence; actives lie on both sides; F/F0 rise rate, 10–20 s post-thallium; normalized thallium flux at 10 µM; 3,700 compounds, 23% hits; AID 1715;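 active = thallium flux slope more than 3 SD above or below the plate's solvent-only control mean, mostly below; inconclusive = the two repeat wells disagreed; inactive = no significant shift from solvent-only controls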;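 note: raw slope with 0.1% DMSO as baseline and bumetanide as block control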
HEK counter1: counter-screen for KCC2 modulators: effect in parental HEK293 cells | shares compounds with Cl transport mod | thallium flux FluoZin2, ouabain; baseline-ratio fluorescence slope, 10–20 s after thallium | thallium flux rate (normalised fluorescence) at 10 µM | 3,700 compounds, 46% hits | AID 1716;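 active = thallium flux rate significantly above the same plate's solvent-only control wells, beyond their mean plus 3 SD; inconclusive = the two replicate wells gave conflicting results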
KCC2 ouabain: confirmation of human KCC2 modulators with ouabain | 3,700 compounds, 48% hits | raw Tl+ flux slope (below DMSO = inhibition, above = activation) at 10 µM | HEK293-KCC2, thallium flux FluoZin2 fluorescence; bidirectional: low = inhibitor, high = activator | shares compounds with Cl transport mod;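 active = thallium flux slope beyond 3 SD from same-plate DMSO control mean in most replicates, usually higher, sometimes lower; inconclusive = repeat tests gave conflicting results; inactive = no significant difference from controls in most replicates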;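 note: slope of initial-normalized fluorescence between seconds 10 and 20 after thallium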
HEK counter2: parental HEK flux effect, counter-screen 2 | HEK293 parental, thallium flux FluoZin-2 fluorescence slope | shares compounds with Cl transport mod | AID 1718 | thallium flux slope at 10 µM | 3,700 compounds, 33% hits;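 active = thallium flux slope above the same plate's solvent-control mean plus 3 SD in both duplicate wells; inconclusive = duplicate wells that disagreed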;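 note: run without ouabain in cells lacking the KCC2 cotransporter; slope of fluorescence scaled to its starting value between 10 and 20 s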
Active calls of the source: *; ? = inconclusive; / = not tested or not shown. This is a sample that favours compounds with a hit; in the whole collection about 3% have one here.

SMILES	Cl transport mod	PKD1 inh	Rad51 HR inh	ROMK primary	KCC2 secondary	KCC2 bumet counter	KCC2 sec2	HEK counter1	KCC2 ouabain	HEK counter2
COc1cc(OC)c(C2=NOC(C(=O)NCCc3ccccc3)C2)cc1Cl (stereo not drawn)	/	-7	8	-0.75	0.0064	0.0043	0.026*	0.007	?	0.0098
Oc1ccc(F)c2cccnc12	-0.33	0	/	-0.46	/	/	/	/	/	/
COc1ccc(CCNC(=S)NC(=O)c2cccc(Cl)c2)cc1OC	4.5*	/	-6	/	0.01	0.032*	0.032	0.012*	0.026	?
COC(=O)c1cc2c(ccn2-c2ccc(F)cc2)n1CC(=O)N1CCN(C(=O)c2ccco2)CC1	-6.7*	11	-9	0.18	?	?	0.028*	0.0095*	?	0.01
CCOc1ccc2nc(NC(=O)c3ccccn3)sc2c1	6.4*	/	-4	/	?	0.028*	0.028	0.013*	0.03*	?
O=C(NC(=S)Nc1ccc(Br)cn1)c1cncc(Br)c1	0.8	0	-4	0.19	/	/	/	/	/	/
CCc1nn(CCCC(=O)N2CCc3ccccc3C2)c(=O)c2cc3occc3n12	-5.8*	-8	3	0.87	0.0075	0.006	0.03	0.0062	0.014*	0.01
Cc1ccc(CNC(=O)C2CN(S(C)(=O)=O)c3cc(Cl)ccc3O2)cc1 (stereo not drawn)	0.89	8	7	-1.1	/	/	/	/	/	/
Cc1cccc(-c2n[nH]c(=S)n2/N=C/c2cccs2)c1	41*	/	-2	0.035	0.019*	0.08*	0.034	0.054*	0.054*	0.016*
Cc1ccc(/C=C2\Oc3c(ccc(O)c3CN3CCN(C)CC3)C2=O)cc1	-0.38	6	-7	/	/	/	/	/	/	/
COC(=O)c1ccc2c(=O)n(CCCCCC(=O)NCCNC(C)=O)c(=O)[nH]c2c1	5.4*	2	/	0.55	0.0084	0.0069	0.034	0.0079	0.022	0.011
CCSc1nc(=S)cc(C)[nH]1	46*	/	/	/	0.027*	0.052*	?	0.034*	0.043*	0.018*
CC1=NN(C(N)=S)C(=O)C1N=Nc1cccc2ccccc12 (stereo not drawn)	5.4*	-8	3	0.63	0.0066	0.046*	0.027	0.011*	?	?
Cc1sc2ncn(CC(=O)Nc3cccc(S(N)(=O)=O)c3)c(=O)c2c1-c1ccccc1	-0.3	/	/	/	/	/	/	/	/	/
CS(=O)(=O)N(CC(=O)N1CCN(c2ccccc2)CC1)c1cccc(Br)c1	/	-4	3	0.091	0.0063	0.005	0.023*	0.0076	0.015*	0.01
N#Cc1c2n(c3c(=O)[nH]cnc13)CCCC2	-0.87	-6	1	/	/	/	/	/	/	/
Cc1cnc(C(=O)OCC(=O)NC(C)CCc2ccccc2)cn1 (stereo not drawn)	-0.76	3	0	0.14	/	/	/	/	/	/
N#C/C(=N\Nc1cccc(Cl)c1)C(=O)c1ccccc1	-2.5	-6	1	-1.9	/	/	/	/	/	/
COc1cc(-c2c(C#N)c(N)nc(SCc3ccncc3)c2C#N)cc(OC)c1OC	/	-4	-6	-1.2	0.0085	0.0065	0.029	0.0072	?	?
CCc1ccc(Nc2nnc(SCC(=O)Nc3cccc(S(=O)(=O)NC4=NCCCCC4)c3)s2)cc1	-7.4*	-8	1	-0.53	0.0089	0.0078*	0.026*	0.0068	0.011*	0.011
Cc1cccc2cc(C#N)c(N3CCN(C)CC3)nc12	/	-8	-11	-0.44	/	/	/	/	/	/
COC(=O)c1cc([N+](=O)[O-])c(-n2ccnc2)c([N+](=O)[O-])c1	0.91	-14	-3	-1.6	/	/	/	/	/	/
C/C(=N\O)c1ccc(Cl)c(Cl)c1	-0.032	/	26	-0.12	/	/	/	/	/	/
CC(CCc1ccccc1)NC(=O)C1CCCN(c2nnc(-n3cccc3)s2)C1 (stereo not drawn)	-4.4*	-8	-4	/	0.0064	0.0049	0.03	0.008	0.015*	0.011
Cc1cc(F)ccc1N1CCC(N2CCN(C(C)C)C(CCO)C2)CC1 (stereo not drawn)	1.2	-4	/	0.99	/	/	/	/	/	/
SMILES	Cl transport mod	PKD1 inh	Rad51 HR inh	ROMK primary	KCC2 secondary	KCC2 bumet counter	KCC2 sec2	HEK counter1	KCC2 ouabain	HEK counter2
CCSc1nc2c(cnn2-c2ccccc2)c(=O)n1N	4.6*	/	20	-0.089	0.01	0.02*	0.031	0.01*	0.034*	0.011*
Cc1c(C(=O)O)sc(=S)n1CCOc1ccccc1	/	-12	-3	-0.53	0.0072	0.005	0.024*	0.0066	0.015*	0.01
CCSS(=O)(=O)c1cccc2cccnc12	3.9*	/	5	/	?	0.0079*	0.034	0.01*	?	0.014*
CCOC(=O)c1sc(NNC(=O)c2ccc(F)cc2)nc1C	11*	/	/	0.56	0.015*	0.024*	0.038	?	0.03*	?
CCn1c2ccc(C)cc2c2nnc(NN)nc21	-6.9*	11	3	-0.59	0.01	?	0.034	0.0075	0.023	0.011
COC(=O)c1ccc(/C(O)=C(\C#N)c2nc3ccccc3s2)cc1	-6.8*	-1	7	/	0.008	0.0068	0.034	0.0038	0.013*	0.01
O=[N+]([O-])c1cc(S(=O)(=O)Nc2cccc(C(F)(F)F)c2)ccc1-n1nnc2ccccc21	-3.2*	-11	0	-2.6	0.007	0.0056	0.03	0.0073	0.015*	?
Cc1cccc(NC(=O)NCC(c2cccnc2)N2CCOCC2)c1 (stereo not drawn)	/	-3	/	-0.92	0.012	0.0068	0.035	0.0081	0.022	0.011
COc1ccc(C(=O)COc2ccc(F)cc2)c(O)c1	-1.1	/	-2	/	/	/	/	/	/	/
COc1ccc(-c2cc(CCCC(=O)NCCc3ccccc3)no2)cc1	-4.3*	/	-24	0.5	0.009	0.0067	?	0.007	0.016*	0.01
O=C(Cn1cnc2c(nnn2-c2ccc(F)cc2)c1=O)N1CCCc2ccccc21	-4.4*	-13	-2	0.27	0.0071	0.0048	0.027	0.0075	0.017	0.0099
